This note sets out measurements from ChEMBL document CHEMBL2157864, “Microwave-assisted synthesis of hydroxyphenyl nitrones with protective action against oxidative stress” (Eur J Med Chem, 2012).

For data set [1], the system named is SH-SY5Y. As to the kind of experiment: Neuroprotective activity against SIN1-induced toxicity in human SH-SY5Y cells at 50 to 500 uM after 24 hrs by MTT assay. In kind it is functional, cell-based. An outline of the steps:
(§1)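 SH-SY5Y cells pre-incubated 1 h with compound, then challenged with SIN-1 (0.5 mM; ONOO⁻ generation about 9 μM per minute by DHR method) or vehicle; viability by MTT assay. Mean ± SD, three independent experiments.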
(In general: Tetrazolium dyes change colour on reduction, which living cells bring about.)

Data set [2] can be described thus: Cytotoxicity against rat primary astrocytes at 10 uM after 24 hrs by MTT assay. The class given is cell-based. The settings on record: astrocyte. In outline: (§2)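 Rat primary astrocyte or microglia cultures exposed 24 h to compound (10 μM); cytotoxicity assessed in vitro.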
The next data set has as its system Astrocyte. As to the kind of experiment: Antiinflammatory activity in rat primary astrocytes assessed as inhibition of LPS-induced nitrite production at 10 uM incubated for 1 hr prior to LPS-challenge measured after 24 hrs by Greiss method. In kind it is functional, cell-based. In outline:
(§3)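 Rat primary glial cultures (microglia or astrocytes) pre-incubated 1 h with compound, then 24 h with LPS (10 μg/mL); nitrite in culture medium measured by Griess reaction. Means ± SD of three experiments.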

Data set [3] is described as follows: Permeability of the compound after 4 hrs by PAMPA assay. In kind it is ADME. The settings on record: read-out: permeability. (In general: In PAMPA a lipid-coated filter parts donor from acceptor wells.)
In data set [4] the test system is SH-SY5Y. As to the kind of experiment: Cytotoxicity against human SH-SY5Y cells at 10 to 100 uM after 24 hrs by MTT assay. In kind it is cell-based. An outline of the steps: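 SH-SY5Y human neuroblastoma cells exposed to compound (10–100 μM) for 24 h; viability by MTT assay.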
Data set [5] can be described thus: Antioxidant activity against peroxyl radical production assessed as trolox equivalent by ORAC assay. In kind it is functional. In outline:
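Oxygen radical absorbance capacity assay, fluorescein as fluorescent probe, peroxyl radical scavenging; expressed as μmol Trolox equivalents per μmol compound, mean of n = 3 ± SD.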

A short description of data set [6]: Cytotoxicity against rat primary microglia cells at 10 uM after 24 hrs by MTT assay. The class given is cell-based. In outline: as §2
For data set [7], the system named is SH-SY5Y. As to the kind of experiment: Neuroprotective activity against 6OHDA-induced toxicity in human SH-SY5Y cells assessed as cell viability at 10 uM after 24 hrs by MTT assay (reference value: 75%). To be noted: read-out: Activity. The class given is functional.
Another data set concerns Microglia. As to the kind of experiment: Antiinflammatory activity in rat primary microglia cells assessed as inhibition of LPS-induced nitrite production at 10 uM incubated for 1 hr prior to LPS-challenge measured after 24 hrs by Greiss method. In kind it is functional. In outline:
as §3

Data set [8] can be described thus: Antioxidant activity against peroxynitrite radical at 50 uM by mass spectroscopic analysis. The class given is functional. An outline of the steps:
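Compound (50 μM) reacted with 500 μM ONOO⁻ in 50 mM potassium phosphate, pH 7.4, without NaNO₂; reaction products resolved chromatographically and characterised by mass spectrometry.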

The nature of data set [9]: Antioxidant activity against OH radical production by Western blot analysis. In kind it is functional.
Data set [10] in a line: Antioxidant activity against peroxynitrite assessed as inhibition of alpha-synuclein aggregate formation at 50 uM by Western blot analysis. The class given is functional. In outline: (§4)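 α-Synuclein (5 μM) exposed to authentic ONOO⁻ (200 μM) with compound (50 μM) or 1% DMSO; 12% SDS-PAGE, western blot with anti-αS and anti-3-nitrotyrosine antibodies; densitometry of anti-nitrotyrosine blots used for dose-response. Reverse-addition ONOO⁻ control included.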

Data set [11] deals with SH-SY5Y. As to the kind of experiment: Neuroprotective activity against SIN1-induced toxicity in human SH-SY5Y cells after 24 hrs by MTT assay. The class given is functional, cell-based. An outline of the steps: as §1
A short description of data set [12]: Antioxidant activity against peroxynitrite assessed as inhibition of cytochrome c nitration by Western blot analysis. In kind it is functional. An outline of the steps: (§5)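 RNase A or cytochrome c (5 μM) treated with authentic ONOO⁻ (200 μM) in presence of compound; 12% SDS-PAGE and western blot probed with anti-3-nitrotyrosine antibody.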
(A western blot detects proteins with antibodies after separation by electrophoresis.)

The nature of data set [13]: Antioxidant activity against CO3 radical production by Western blot analysis. In kind it is functional.
Data set [14] in a line: Antioxidant activity against peroxynitrite assessed as inhibition of alpha-synuclein nitration at 50 uM by Western blot analysis. In kind it is functional. In outline:
as §4

Data set [15] can be described thus: Antioxidant activity against NO2 radical production by Western blot analysis. In kind it is functional.
Data set [16] concerns SH-SY5Y. As to the kind of experiment: Neuroprotective activity against SIN1-induced toxicity in human SH-SY5Y cells assessed as cell viability at 100 uM after 24 hrs by MTT assay relative to control. In kind it is functional. The settings on record: read-out: Activity. An outline of the steps:
as §1

The test system of data set [17] is SH-SY5Y. As to the kind of experiment: Neuroprotective activity against SIN1-induced toxicity in human SH-SY5Y cells assessed as cell viability at 500 uM after 24 hrs by MTT assay relative to control. In kind it is functional. To be noted: read-out: Activity. In outline:
as §1

Data set [18] is described as follows: Antioxidant activity against NO2 radical assessed as mono nitreated derivative formation at 50 uM by mass spectroscopic analysis. In kind it is functional. An outline of the steps: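 Compound (50 μM) preincubated with excess NaNO₂ (4 mM), converting •OH to •NO₂, then 500 μM ONOO⁻ in 50 mM potassium phosphate, pH 7.4; products analysed by chromatography with mass spectrometry, tracking nitrated-product peak.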

Data set [19] can be described thus: Antioxidant activity against peroxynitrite assessed as inhibition of RNAse nitration by Western blot analysis. The class given is functional. In outline:
as §5

Data set [20] in a line: Antioxidant activity against peroxynitrite assessed as inhibition of alpha-synuclein nitration by Western blot analysis. The class given is functional. An outline of the steps:
as §4

The structures appear in SMILES notation. Calls of active or inactive are those of the source. The rule behind the calls is not given here.

`CC(C)(C)/[N+]([O-])=C/c1ccccc1O`: the result with SH-SY5Y [1] was inactive. In addition, the Activity entry in [2] was “Non-toxic”; in the data set with SH-SY5Y [4], “Non-toxic”; in [5] it was 2.6 equiv; in data set [6] it was “Non-toxic”. Moreover, the inhibition result with Astrocyte and with Microglia was “Active” throughout. For the same compound, in data set [3], the Papp at 4 h was 37.5 ×10⁻⁶ cm/s. For the same compound, the viability at 10 µM in the data set with SH-SY5Y [7] stood at 100%.

For the compound `CC(C)(C)/[N+]([O-])=C/c1ccc(O)cc1`, the result in data set [8], in [9], in data set [13], in data set [15] and in [18] was Active. The inhibition entry (in data set [10]; in data set [12]; in the data set with Astrocyte; in data set [14]; in data set [19]; in the data set on Microglia) was “Active” each time. In addition, the Activity result in the data set on SH-SY5Y [11] was “Dose-dependent effect”; in data set [2], “Non-toxic”; with SH-SY5Y [4] it was “Non-toxic”; in data set [5], 3.2 equiv; in data set [6], “Non-toxic”. Moreover, in [3], the Papp at 4 h was 0.2 ×10⁻⁶ cm/s. Moreover, the viability at 10 µM with SH-SY5Y [7] was 100%. Further, the viability at 100 µM in the data set on SH-SY5Y [16] came out at 91%. Moreover, the viability at 500 µM in the data set on SH-SY5Y [17] was found to be 100%. Further, in data set [20], the inhibition entry is “Dose-dependent effect”.

As for `CC(C)(C)c1cc(/C=[N+](\[O-])C(C)(C)C)cc(C(C)(C)C)c1O`, the outcome in the data set with SH-SY5Y [1] was inactive. For the same compound, the inhibition entry (in data set [10]; in data set [12]; with Astrocyte; in data set [14]; in [19]; in the data set on Microglia) was “Active” in each case. Besides, the Activity entry in data set [2] is “Non-toxic”; in the data set on SH-SY5Y [4] it was “Non-toxic”; in data set [5], 2 equiv; in data set [6], “Non-toxic”. The Papp at 4 h in [3] worked out at 10.2 ×10⁻⁶ cm/s. For the same compound, the viability at 10 µM in the data set with SH-SY5Y [7] amounted to 100%.

As for `CCn1cc(C(=O)O)c(=O)c2cc(F)c(N3CCNCC3)nc21` [ENOXACIN], the Papp at 4 h in [3] was 1.7 ×10⁻⁶ cm/s.

In the case of `CN1C(C(=O)Nc2ccccn2)=C(O)c2ccccc2S1(=O)=O` [PIROXICAM], the Papp at 4 h in [3] worked out at 1.6 ×10⁻⁶ cm/s.

With `CNCCCN1c2ccccc2CCc2ccccc21` [DESIPRAMINE], in data set [3], the Papp at 4 h worked out at 14.4 ×10⁻⁶ cm/s.

As to `CC(C)(C)/[N+]([O-])=C/c1ccccc1`, in [5], the Activity came to 0.014 equiv.
